According to ChEMBL document CHEMBL3259729, “Optimizing the Physicochemical Properties of Raf/MEK Inhibitors by Nitrogen Scanning” (ACS Med Chem Lett, 2014):
In brackets after ≈: the same amount, converted by molar mass.

Assays:
[1] = AUC in BALB-nu/nu mouse at 100 mg/kg, po measured after 24 hrs by LC-MS/MS analysis; format: ADME, organism-based; set-up: time < 24 hr, dose 100 mg/kg, route oral; details: plasma
Method in brief: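 Mice dosed orally at 100 mg/kg as a solution in 5% DMSO, 5% Cremophor EL, 15% PEG400, 15% 2-hydroxypropyl-β-cyclodextrin and 60% water.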

[2] = Membrane permeability of the compound at pH 6.5 by PAMPA PSR4p assay; format: physicochemical; details: read-out: permeability
[3] = Intrinsic clearance in human liver microsomes at 5 uM by LC/MS/MS analysis; format: ADME; details: read-out: CLH
[4] = target: Dual specificity mitogen-activated protein kinase kinase 1 (Homo sapiens, UniProt Q02750, S218E/S222E); assay: Inhibition of constitutively active MEK1 S218E,S222E mutant (unknown origin) assessed as MAP kinase 2/Erk2-mediated FAM-Erktide phosphorylation using MAP kinase 2/Erk2 as substrate preincubated for 30 mins by IMAP fluorescence polarization assay
Chain of Dual specificity mitogen-activated protein kinase kinase 1 (Q02750 whole entry S218E/S222E): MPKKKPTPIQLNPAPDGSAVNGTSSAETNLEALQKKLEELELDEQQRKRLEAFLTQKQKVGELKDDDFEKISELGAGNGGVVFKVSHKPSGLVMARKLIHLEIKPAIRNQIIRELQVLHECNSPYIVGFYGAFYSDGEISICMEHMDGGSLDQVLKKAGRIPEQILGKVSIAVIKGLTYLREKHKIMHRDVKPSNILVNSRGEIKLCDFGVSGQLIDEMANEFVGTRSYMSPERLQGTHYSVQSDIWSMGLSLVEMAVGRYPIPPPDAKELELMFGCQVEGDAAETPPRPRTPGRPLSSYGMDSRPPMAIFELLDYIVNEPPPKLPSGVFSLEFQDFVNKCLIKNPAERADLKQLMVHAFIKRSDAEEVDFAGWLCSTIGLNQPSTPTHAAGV

HT-29 = assay: Inhibition of human HT-29 cell growth; format: functional, cell-based
Cytochrome P450 3A4 [5] = target: T1, Cytochrome P450 3A4 (Homo sapiens, UniProt P08684); assay: Inhibition of CYP3A4 in human liver microsomes using midazolam as substrate measured after 30 mins preincubation by LC-MS/MS analysis in absence of NADPH; format: ADME
T1 sequence (P08684 whole entry): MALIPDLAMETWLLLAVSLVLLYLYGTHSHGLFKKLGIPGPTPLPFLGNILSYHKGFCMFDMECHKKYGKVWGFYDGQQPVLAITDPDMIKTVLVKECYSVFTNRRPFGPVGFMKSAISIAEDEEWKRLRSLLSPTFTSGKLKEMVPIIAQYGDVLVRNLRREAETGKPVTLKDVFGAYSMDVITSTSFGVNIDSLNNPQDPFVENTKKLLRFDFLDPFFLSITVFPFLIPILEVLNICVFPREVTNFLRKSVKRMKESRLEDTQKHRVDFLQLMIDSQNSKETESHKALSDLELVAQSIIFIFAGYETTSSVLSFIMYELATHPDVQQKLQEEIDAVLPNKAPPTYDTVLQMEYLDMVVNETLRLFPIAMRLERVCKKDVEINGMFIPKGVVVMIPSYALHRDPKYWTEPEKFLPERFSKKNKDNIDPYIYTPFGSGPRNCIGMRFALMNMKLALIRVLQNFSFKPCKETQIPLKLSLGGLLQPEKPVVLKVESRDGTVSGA
Method in brief: (§1)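 The IC50 is determined after a 30 min preincubation without NADPH.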

Cytochrome P450 2C9 [6] = target: T2, Cytochrome P450 2C9 (Homo sapiens, UniProt P11712); assay: Inhibition of CYP2C9 in human liver microsomes using diclofenac as substrate measured after 30 mins preincubation by LC-MS/MS analysis in absence of NADPH; format: ADME; method in brief: as §1
T2 sequence (P11712 whole entry): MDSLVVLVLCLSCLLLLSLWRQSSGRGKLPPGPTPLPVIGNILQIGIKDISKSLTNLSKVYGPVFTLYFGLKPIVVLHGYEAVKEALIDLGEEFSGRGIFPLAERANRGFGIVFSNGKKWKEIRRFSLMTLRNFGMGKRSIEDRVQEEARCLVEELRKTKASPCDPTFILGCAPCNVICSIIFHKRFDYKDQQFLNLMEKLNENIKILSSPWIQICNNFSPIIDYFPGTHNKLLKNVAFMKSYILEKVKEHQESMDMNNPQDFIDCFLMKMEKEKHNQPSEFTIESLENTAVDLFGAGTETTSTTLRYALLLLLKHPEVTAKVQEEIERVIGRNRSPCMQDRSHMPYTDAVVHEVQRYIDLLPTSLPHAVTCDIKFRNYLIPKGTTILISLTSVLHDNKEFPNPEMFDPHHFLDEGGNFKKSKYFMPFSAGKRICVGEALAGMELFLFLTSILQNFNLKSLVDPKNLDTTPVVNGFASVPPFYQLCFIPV

Cytochrome P450 3A4 [7] = target: T1, Cytochrome P450 3A4; assay: Inhibition of CYP3A4 in human liver microsomes using midazolam as substrate measured after 30 mins preincubation by LC-MS/MS analysis in presence of NADPH; format: ADME
Method in brief: (§2)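 The IC50 is determined after a 30 min preincubation with NADPH.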

Cytochrome P450 2C9 [8] = target: T2, Cytochrome P450 2C9; assay: Inhibition of CYP2C9 in human liver microsomes using diclofenac as substrate measured after 30 mins preincubation by LC-MS/MS analysis in presence of NADPH; format: ADME; method in brief: as §2
[9] = Clearance in cynomolgus monkey at 2.5 mg/kg, iv and 5 mg/kg, po by LC-MS/MS analysis; format: ADME, organism-based, Macaca fascicularis; details: in vivo
[10] = Clearance in BALB-nu/nu mouse at 2.5 mg/kg, iv and 5 mg/kg, po by LC-MS/MS analysis; format: ADME, organism-based; details: in vivo
C32 [11] = assay: Antitumor activity against human C32 cells xenografted in po dosed BALB-nu/nu mouse assessed as tumor growth inhibition administered qd for 11 days; format: functional; details: for ED50: Mus musculus, C32, po, 264 h
Method in brief: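 C32 cells implanted subcutaneously in the right flank of BALB-nu/nu mice, with tumors established before treatment. Compound given orally once daily for 11 days (day 0 to day 10). Tumor size measured twice per week. Values are mean SD, n = 4.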

Mus musculus [12] = assay: Toxicity in po dosed BALB-nu/nu mouse xenografted with human C32 cells assessed as adverse clinical signs administered qd for 11 days; format: organism-based; details: in vivo, 264 h
C32 [13] = assay: Growth inhibition of human C32 cells harboring B-Raf V600E mutant
Mus musculus [14] = assay: Toxicity in po dosed BALB-nu/nu mouse xenografted with human C32 cells assessed as body weight administered qd for 11 days; format: organism-based; details: in vivo, 264 h
[15] = Saturated solubility of the compound in fasted state simulated intestinal fluid after 24 hrs by shaking flask method; format: ADME; details: fasted state simulated intestinal fluid (FaSSIF)
Method in brief: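 Free crystalline form equilibrated for 24 h in FaSSIF, and the saturated concentration was reported.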

[16] = Bioavailability in BALB-nu/nu mouse at 2.5 mg/kg, iv and 5 mg/kg, po by LC-MS/MS analysis; format: ADME, organism-based; details: in vivo
[17] = Clearance in Crlj:CD rat at 2.5 mg/kg, iv and 5 mg/kg, po by LC-MS/MS analysis; format: ADME, organism-based; details: in vivo
[18] = Bioavailability in cynomolgus monkey at 2.5 mg/kg, iv and 5 mg/kg, po by LC-MS/MS analysis; format: ADME, organism-based, Macaca fascicularis; details: in vivo
[19] = Bioavailability in Crlj:CD rat at 2.5 mg/kg, iv and 5 mg/kg, po by LC-MS/MS analysis; format: ADME, organism-based; details: in vivo
[20] = Dissociation constant, pKa of the compound at 10 mM by spectroscopic titration analysis; format: physicochemical
[21] = Solubility of the compound in fasted state simulated intestinal fluid by LYSA method; format: ADME; details: fasted state simulated intestinal fluid (FaSSIF)
HCT-116 = assay: Inhibition of human HCT116 cell growth after 96 hrs by counting kit-8 analysis; format: functional, cell-based; details: HCT-116, 96 h
[22] = target: RAF proto-oncogene serine/threonine-protein kinase (Homo sapiens, UniProt P04049); assay: Inhibition of truncated active C-Raf (unknown origin) assessed as MEK1 phosphorylation using inactive MEK1 K97R as substrate after 45 mins
Chain of RAF proto-oncogene serine/threonine-protein kinase (P04049 whole entry, the tested form may be a part): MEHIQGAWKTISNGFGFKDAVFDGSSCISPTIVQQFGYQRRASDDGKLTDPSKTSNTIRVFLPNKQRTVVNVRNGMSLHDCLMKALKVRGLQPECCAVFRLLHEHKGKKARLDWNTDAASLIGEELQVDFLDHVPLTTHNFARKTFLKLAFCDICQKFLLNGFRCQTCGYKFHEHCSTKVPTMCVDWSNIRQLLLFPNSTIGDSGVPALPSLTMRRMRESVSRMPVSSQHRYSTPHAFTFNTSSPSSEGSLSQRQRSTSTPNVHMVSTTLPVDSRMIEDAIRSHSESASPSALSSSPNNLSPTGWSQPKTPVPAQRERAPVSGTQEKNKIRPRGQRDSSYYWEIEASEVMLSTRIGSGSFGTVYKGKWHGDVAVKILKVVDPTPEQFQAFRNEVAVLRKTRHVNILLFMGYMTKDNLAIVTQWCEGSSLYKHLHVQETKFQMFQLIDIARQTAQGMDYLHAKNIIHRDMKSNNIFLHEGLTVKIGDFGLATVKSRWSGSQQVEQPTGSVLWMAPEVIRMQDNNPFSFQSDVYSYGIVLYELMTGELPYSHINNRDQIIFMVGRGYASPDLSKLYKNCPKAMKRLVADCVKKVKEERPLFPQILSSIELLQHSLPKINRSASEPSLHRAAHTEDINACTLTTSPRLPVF

[23] = Supersaturated solubility of the compound in fasted state simulated intestinal fluid after 4 hrs by miniscale dissolution test; format: ADME; details: fasted state simulated intestinal fluid (FaSSIF)

## CNS(=O)(=O)[N-]c1cccc(Cc2c(C)c3ccc(OC(=O)N(C)C)cc3oc2=O)c1.[Na+]
[1]
  AUC at 24 h: 78 µM·h

## CNS(=O)(=O)Nc1cccc(Cc2c(C)c3cc(C)c(OC(=O)N(C)C)cc3oc2=O)c1
[2]
  Papp: 4 ×10⁻⁶ cm/s
[3]
  microsomal CLint at 5 µM: 17 µL/min/mg
[4]
  IC50: 29 nM
[1]
  AUC at 24 h: 18 µM·h
HT-29
  IC50: 8 nM

## CNS(=O)(=O)Nc1cccc(Cc2c(C)c3ccc(OC(=O)N(C)C)cc3oc2=O)c1
Cytochrome P450 3A4 [5]
  IC50: 13000 nM
Cytochrome P450 2C9 [6]
  IC50: 29000 nM
[3]
  microsomal CLint at 5 µM: 20 µL/min/mg
Cytochrome P450 3A4 [7]
  IC50: 5600 nM
[4]
  IC50: 110 nM
HT-29
  IC50: 9 nM
Cytochrome P450 2C9 [8]
  IC50: 96000 nM

## CNS(=O)(=O)Nc1cccc(Cc2c(C)c3ccc(Oc4ncccn4)cc3oc2=O)c1F
[9]
  clearance: 0.9 mL/min/kg
[10]
  clearance: 6.8 mL/min/kg
C32 [11]
  TGI: 96%
  ED50: 1.44 mg/kg
Mus musculus [12]
  Activity: Non-toxic
Cytochrome P450 3A4 [5]
  IC50: 26000 nM
C32 [13]
  IC50: 57 nM
Mus musculus [14]
  Activity: Non-toxic
Cytochrome P450 2C9 [6]
  IC50: 19000 nM
[3]
  microsomal CLint at 5 µM: 6.7 µL/min/mg
Cytochrome P450 3A4 [7]
  IC50: 11000 nM
[15]
  solubility thermodynamic at 24 h: 5.5 µg/mL (≈ 11.7 µM)
[16]
  bioavailability: 75%
[4]
  IC50: 97 nM
[1]
  AUC at 24 h: 425 µM·h
[17]
  clearance: 6.6 mL/min/kg
[18]
  bioavailability: 59%
Cytochrome P450 2C9 [8]
  IC50: 19000 nM
[19]
  bioavailability: 84%
[20]
  pKa at 10000 µM: 8.86

## CNS(=O)(=O)Nc1cccc(Cc2c(C)c3ccc(OC(=O)N(C)C)nc3oc2=O)c1
[2]
  Papp: 3 ×10⁻⁶ cm/s
[3]
  microsomal CLint at 5 µM: 3 µL/min/mg
[21]
  solubility: 43 µg/mL (≈ 96.3 µM)
[4]
  IC50: 440 nM
HCT-116
  IC50: 1100 nM
HT-29
  IC50: 600 nM
[22]
  IC50: 2500 nM

## CNS(=O)(=O)Nc1cccc(Cc2c(C)c3ccc(OC(=O)N(C)C)cc3oc2=O)n1
[2]
  Papp: 6 ×10⁻⁶ cm/s
[3]
  microsomal CLint at 5 µM: 7 µL/min/mg
[21]
  solubility: 320 µg/mL (≈ 717 µM)
[4]
  IC50: 110 nM
HCT-116
  IC50: 270 nM
[1]
  AUC at 24 h: 314 µM·h
HT-29
  IC50: 73 nM
[22]
  IC50: 70 nM

## CNS(=O)(=O)Nc1cc(Cc2c(C)c3ccc(OC(=O)N(C)C)cc3oc2=O)ccn1
Cytochrome P450 3A4 [5]
  IC50: > 100000 nM
Cytochrome P450 2C9 [6]
  IC50: > 100000 nM
[2]
  Papp: 7 ×10⁻⁶ cm/s
[3]
  microsomal CLint at 5 µM: 6 µL/min/mg
Cytochrome P450 3A4 [7]
  IC50: > 100000 nM
[21]
  solubility: 55 µg/mL (≈ 123 µM)
[4]
  IC50: 99 nM
HCT-116
  IC50: 32 nM
[1]
  AUC at 24 h: 134 µM·h
HT-29
  IC50: 25 nM
Cytochrome P450 2C9 [8]
  IC50: > 100000 nM
[22]
  IC50: 32 nM

## CNS(=O)(=O)Nc1cncc(Cc2c(C)c3ccc(OC(=O)N(C)C)cc3oc2=O)c1
[21]
  solubility: 240 µg/mL (≈ 538 µM)
[4]
  IC50: > 50000 nM
HCT-116
  IC50: > 10000 nM
HT-29
  IC50: > 10000 nM
[22]
  IC50: > 50000 nM

## CNS(=O)(=O)Nc1ccnc(Cc2c(C)c3cc(C)c(OC(=O)N(C)C)cc3oc2=O)c1
[21]
  solubility: 425 µg/mL (≈ 923 µM)
[4]
  IC50: 37000 nM
HCT-116
  IC50: > 10000 nM
HT-29
  IC50: 5700 nM
[22]
  IC50: 27000 nM

## CNS(=O)(=O)Nc1nccc(Cc2c(C)c3ccc(Oc4ccccc4)cc3oc2=O)c1F
[4]
  IC50: 76 nM
HCT-116
  IC50: 110 nM
[22]
  IC50: 21 nM

## CNS(=O)(=O)Nc1nccc(Cc2c(C)c3ccc(Oc4ccccn4)cc3oc2=O)c1F
[4]
  IC50: 190 nM
HCT-116
  IC50: 45 nM
[22]
  IC50: 81 nM

## CNS(=O)(=O)Nc1nccc(Cc2c(C)c3ccc(Oc4cnccn4)cc3oc2=O)c1F
[4]
  IC50: 650 nM
HCT-116
  IC50: 900 nM
[22]
  IC50: 56 nM

## CNS(=O)(=O)Nc1cccc(Nc2c(C)c3ccc(Oc4ncccn4)cc3oc2=O)c1
[4]
  IC50: > 50000 nM
HCT-116
  IC50: > 10000 nM
[22]
  IC50: > 50000 nM

## CNS(=O)(=O)[N-]c1cccc(Cc2c(C)c3ccc(Oc4ncccn4)cc3oc2=O)c1F.[K+]
[23]
  solubility at 4 h: 12 µg/mL

## CNS(=O)(=O)[N-]c1nccc(Cc2c(C)c3ccc(Oc4ncccn4)cc3oc2=O)c1F.[K+] [AVUTOMETINIB POTASSIUM]
[23]
  solubility at 4 h: 57 µg/mL

## CNS(=O)(=O)Nc1nccc(Cc2c(C)c3ccc(Oc4ncccn4)cc3oc2=O)c1F [AVUTOMETINIB]
[9]
  clearance: 0.1 mL/min/kg
[10]
  clearance: 1.1 mL/min/kg
C32 [11]
  TGI: 118%
  ED50: 0.09 mg/kg
Mus musculus [12]
  Activity: Non-toxic
Cytochrome P450 3A4 [5]
  IC50: > 100000 nM
C32 [13]
  IC50: 47 nM
Mus musculus [14]
  Activity: Non-toxic
Cytochrome P450 2C9 [6]
  IC50: 12000 nM
[3]
  microsomal CLint at 5 µM: 0.5 µL/min/mg
Cytochrome P450 3A4 [7]
  IC50: > 100000 nM
[21]
  solubility: 159 µg/mL (≈ 337 µM)
[15]
  solubility thermodynamic at 24 h: 2.7 µg/mL (≈ 5.73 µM)
[16]
  bioavailability: 93%
HCT-116
  IC50: 40 nM
[1]
  AUC at 24 h: 2830 µM·h
[17]
  clearance: 0.7 mL/min/kg
[18]
  bioavailability: 82%
Cytochrome P450 2C9 [8]
  IC50: 60000 nM
[19]
  bioavailability: 66%
[20]
  pKa at 10000 µM: 7.02
[22]
  IC50: 56 nM
